Experimental data as given in ChEMBL document CHEMBL4020818, “Novel Sigma Receptor Ligand-Nitric Oxide Photodonors: Molecular Hybrids for Double-Targeted Antiproliferative Effect” (J Med Chem, 2017).
Active and inactive are the calls of the source.

Tests used:
A2058 [1] = experiment: Phototoxicity in human A2058 cells assessed as decrease in cell viability at 10 to 25 uM preincubated for 24 hrs followed by light irradiation for 15 mins by MTT assay; assay type: functional, cell-based
Outline: (§1)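 Cells seeded at 10 × 10^3 per well and grown 24 h. Compound from DMSO stock, diluted in medium, incubated 24 h at 37 °C. Medium then swapped for phenol red-free medium and cells irradiated 15 min (150 W Xe lamp, 390 nm cutoff). MTT (0.5%) for 4 h, formazan in DMSO, OD 550 nm; viability as % of untreated controls. Quadruplicate wells, ≥2 repeats.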

[2] = Solubility of the compound in water/methanol (1:1) mixture; assay type: physicochemical; details: buffer
[3] = Dark toxicity in human NCTC-2544 cells assessed as decrease in cell viability after 24 hrs by MTT assay; assay type: cell-based
Outline: (§2)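 Cells seeded at 10 × 10^3 per well, grown 24 h, then exposed in the dark for 24 h at 37 °C to compound (DMSO stock diluted in medium), top concentration 100 µM. MTT 0.5% added for 4 h, formazan dissolved in DMSO, read at 550 nm. Viability is expressed relative to untreated controls. EC50 comes from a variable-slope sigmoidal fit; quadruplicate wells, mean ± SEM.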

[4] = target: Sigma non-opioid intracellular receptor 1 (Cavia porcellus, UniProt Q60492); experiment: Displacement of [3H]-(+)-pentazocine from sigma 1 receptor in guinea pig brain membranes after 150 mins by liquid scintillation counting method; assay type: cell membranes, Membrane
Outline: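 Separated by filtration on PEI-presoaked GF/B filters, washed with ice-cold buffer, counted by liquid scintillation.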

[5] = Stability in human MCF7 cells assessed as nitric oxide release under light irradiation at 50 uM preincubated for 24 hrs followed by light irradiation for 15 mins by DCF-DA dye-based fluorescence microscopic method; assay type: ADME, cell-based; details: mcf7, 0.25 h
Outline: (§3)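 Cells plated on glass coverslips at 50,000, attached overnight, serum-starved 24 h, then treated with compound for 24 h. Loaded with 10 µM DCF-DA for 1 h, washed in PBS, irradiated in phenol red-free medium (Xe lamp, 390 nm cutoff, 15 min). Fixed in 4% PFA and imaged by fluorescence microscopy at 10x and 40x, dark versus light.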

NCTC-2544 [6] = experiment: Phototoxicity in human NCTC-2544 cells assessed as decrease in cell viability at 10 to 50 uM preincubated for 24 hrs followed by light irradiation for 15 mins by MTT assay; assay type: cell-based; details: nctc-2544, 0.25 h
Outline: (§4)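 Cells preincubated 24 h with graded compound concentrations, medium then replaced with phenol red-free medium. Irradiated 15 min with a 150 W Xe lamp through a 390 nm cutoff filter; untreated cells also irradiated. Viability by MTT (0.5%, 4 h, DMSO, 550 nm) as percent of untreated controls; quadruplicate wells, mean ± SD.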

[7] = Stability in human MCF7 cells assessed as nitric oxide release under light irradiation at 50 uM preincubated for 24 hrs followed by light irradiation for 15 mins by Griess assay; assay type: ADME, cell-based; details: mcf7, 0.25 h
Outline: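 After 50 µM compound treatment and irradiation (or dark control), cells were pelleted and lysed in hypotonic solution. Supernatant mixed 1:1 with Griess reagent, 30 min at 37 °C in the dark, absorbance read at 545 nm. Normalised to protein content; total nitrite quantified against a sodium nitrite standard.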

[8] = Stability of the compound in water/methanol (1:1) mixture assessed as nitric oxide release under light irradiation at 50 uM by amperometric detection method; assay type: physicochemical; details: buffer
A2058 [9] = experiment: Phototoxicity in human A2058 cells assessed as decrease in cell viability at 50 uM preincubated for 24 hrs followed by light irradiation for 15 mins by MTT assay; assay type: functional, cell-based; outline: as §1
[10] = Stability of the compound in water/methanol (1:1) mixture assessed as nitric oxide release under dark condition at 50 uM by amperometric detection method; assay type: physicochemical; details: buffer
[11] = Dark toxicity in human MCF7 cells assessed as decrease in cell viability after 24 hrs by MTT assay; assay type: cell-based; outline: as §2
[12] = Dark toxicity in human A2058 cells assessed as decrease in cell viability after 24 hrs by MTT assay; assay type: cell-based; outline: as §2
[13] = Selectivity ratio of Ki for sigma 1 receptor in guinea pig brain membranes to Ki for sigma 2 receptor (unknown origin); assay type: cell membranes
[14] = target: Sigma intracellular receptor 2 (Homo sapiens, UniProt Q5BJF2); experiment: Displacement of [3H]-DTG from sigma 2 receptor (unknown origin) after 120 mins by liquid scintillation counting method
MCF7 [15] = experiment: Phototoxicity in human MCF7 cells assessed as decrease in cell viability at 10 to 50 uM preincubated for 24 hrs followed by light irradiation for 15 mins by MTT assay; assay type: functional, cell-based; outline: as §4
NCTC-2544 [16] = experiment: Dark toxicity in human NCTC-2544 cells assessed as decrease in cell viability at 10 to 50 uM after 24 hrs by MTT assay; assay type: cell-based; details: nctc-2544, 24 h
Outline: (§5)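 Dark arm of the light experiments. Cells were seeded at 10 × 10^3 per well, precultured 24 h, then incubated 24 h at 37 °C with graded compound concentrations without irradiation. Viability was read by MTT (0.5%, 4 h, DMSO, 550 nm) as percent of untreated controls; quadruplicate wells, mean ± SD.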

[17] = Stability of the compound in water/methanol (1:1) mixture assessed as nitric oxide release under light irradiation by amperometric detection method; assay type: physicochemical; details: buffer
A2058 [18] = experiment: Dark toxicity in human A2058 cells assessed as decrease in cell viability at 10 to 50 uM after 24 hrs by MTT assay; assay type: cell-based; details: a2058, 24 h; outline: as §5
MCF7 [19] = experiment: Dark toxicity in human MCF7 cells assessed as decrease in cell viability at 10 to 50 uM after 24 hrs by MTT assay; assay type: cell-based; details: mcf7, 24 h; outline: as §5
A2058 [20] = experiment: Phototoxicity in human A2058 cells assessed as decrease in cell viability at 10 to 50 uM preincubated for 24 hrs followed by light irradiation for 15 mins by MTT assay; assay type: functional, cell-based; outline: as §4
[21] = Stability in human MCF7 cells assessed as nitric oxide release under light irradiation at 10 uM preincubated for 24 hrs followed by light irradiation for 15 mins by DCF-DA dye-based fluorescence microscopic method; assay type: ADME, cell-based; details: mcf7, 0.25 h; outline: as §3
[22] = Stability in human A2058 cells assessed as nitric oxide release under light irradiation at 10 uM preincubated for 24 hrs followed by light irradiation for 15 mins by DCF-DA dye-based fluorescence microscopic method; assay type: ADME, cell-based; details: a2058, 0.25 h; outline: as §3
NCTC-2544 [23] = experiment: Phototoxicity in human NCTC-2544 cells assessed as decrease in cell viability at 0.01 to 10 uM preincubated for 24 hrs followed by light irradiation for 15 mins by MTT assay; assay type: cell-based; details: nctc-2544, 0.25 h; outline: as §4
A2058 [24] = experiment: Phototoxicity in human A2058 cells assessed as decrease in cell viability at 1 to 10 uM preincubated for 24 hrs followed by light irradiation for 15 mins by MTT assay; assay type: functional, cell-based; outline: as §4
MCF7 [25] = experiment: Phototoxicity in human MCF7 cells assessed as decrease in cell viability at 0.01 to 10 uM preincubated for 24 hrs followed by light irradiation for 15 mins by MTT assay; assay type: functional, cell-based; outline: as §4
MCF7 [26] = experiment: Dark toxicity in human MCF7 cells assessed as decrease in cell viability at 0.01 to 10 uM after 24 hrs by MTT assay; assay type: cell-based; details: mcf7, 24 h; outline: as §5
NCTC-2544 [27] = experiment: Dark toxicity in human NCTC-2544 cells assessed as decrease in cell viability at 0.01 to 10 uM after 24 hrs by MTT assay; assay type: cell-based; details: nctc-2544, 24 h; outline: as §5

Sequence of Sigma non-opioid intracellular receptor 1 (Q60492 whole entry): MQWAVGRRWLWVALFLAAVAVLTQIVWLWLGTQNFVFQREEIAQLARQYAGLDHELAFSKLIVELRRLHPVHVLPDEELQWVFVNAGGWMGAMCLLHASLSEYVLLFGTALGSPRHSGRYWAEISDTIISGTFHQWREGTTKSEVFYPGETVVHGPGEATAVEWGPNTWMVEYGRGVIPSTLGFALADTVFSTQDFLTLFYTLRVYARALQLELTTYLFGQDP
Sequence of Sigma intracellular receptor 2 (Q5BJF2 whole entry): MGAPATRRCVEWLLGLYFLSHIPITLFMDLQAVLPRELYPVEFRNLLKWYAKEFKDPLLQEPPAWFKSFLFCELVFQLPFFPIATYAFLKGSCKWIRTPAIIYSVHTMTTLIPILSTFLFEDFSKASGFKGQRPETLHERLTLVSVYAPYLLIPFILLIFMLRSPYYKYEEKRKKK

| Compound | solubility [2] | EC50 at 24 h ([3]; read-out: EC50) | EC50 at 24 h ([3]; read-out: pEC50 (converted)) | Ki [4] | EC50 at 24 h ([11]; read-out: EC50) | EC50 at 24 h ([11]; read-out: pEC50 (converted)) | EC50 at 24 h ([12]; read-out: EC50) | EC50 at 24 h ([12]; read-out: pEC50 (converted)) | Ratio Ki [13] | Ki [14] | Stability [17] | also measured |
| --- | --- | --- | --- | --- | --- | --- | --- | --- | --- | --- | --- | --- |
| COc1cc2c(cc1OC)CN(CCCCCNc1ccc([N+](=O)[O-])c(C(F)(F)F)c1)CC2 | Soluble | > 100 µM | > 100 µM | 0.0394 µM | > 100 µM | > 100 µM | > 100 µM | > 100 µM | 1.55 | 0.0255 µM |  | Activity (A2058 [1]): inactive; Stability [5]: Unstable; Activity (NCTC-2544 [6]): Non-Toxic; Stability [7]: Unstable; Stability [8]: Unstable; Activity (A2058 [9]): Active; Stability [10]: Stable; Activity (MCF7 [15]): Active; Activity (NCTC-2544 [16]): Non-Toxic |
| O=[N+]([O-])c1ccc(NCCCN2CCC(Cc3ccccc3)CC2)cc1C(F)(F)F | Soluble |  |  | 0.0416 µM |  |  |  |  | 1.87 | 0.0223 µM | Unstable |  |
| O=[N+]([O-])c1ccc(NCCCCN2CCC(Cc3ccccc3)CC2)cc1C(F)(F)F | Soluble |  |  | 0.02 µM |  |  |  |  | 2.38 | 0.0084 µM | Unstable |  |
| O=[N+]([O-])c1ccc(NCCN2CCC(Cc3ccccc3)CC2)cc1C(F)(F)F | Soluble |  |  | 0.0407 µM |  |  |  |  | 0.53 | 0.0761 µM | Unstable |  |
| COc1cc2c(cc1OC)CN(CCNc1ccc([N+](=O)[O-])c(C(F)(F)F)c1)CC2 | Soluble | > 100 µM | > 100 µM | 3.92 µM | > 100 µM | > 100 µM | > 100 µM | > 100 µM | 164 | 0.0238 µM | Unstable | Stability [5]: Unstable; Activity (NCTC-2544 [6]): Non-Toxic; Stability [7]: Unstable; Activity (A2058 [18]): Non-Toxic; Activity (MCF7 [15]): Active; Activity (MCF7 [19]): Non-Toxic; Activity (NCTC-2544 [16]): Non-Toxic; Activity (A2058 [20]): inactive |
| COc1cc2c(cc1OC)CN(CCCNc1ccc([N+](=O)[O-])c(C(F)(F)F)c1)CC2 | Soluble |  |  | 0.212 µM |  |  |  |  | 13.1 | 0.0162 µM | Unstable |  |
| COc1cc2c(cc1OC)CN(CCCCNc1ccc([N+](=O)[O-])c(C(F)(F)F)c1)CC2 | Soluble |  |  | 0.0378 µM |  |  |  |  | 1.64 | 0.023 µM | Unstable |  |
| O=[N+]([O-])c1ccc(NCCCCCN2CCC(Cc3ccccc3)CC2)cc1C(F)(F)F | Soluble | 15 µM | 15.1 µM | 0.0404 µM | 14.9 µM | 14.8 µM | 14.2 µM | 14.1 µM | 1.68 | 0.024 µM | Unstable | Stability [21]: Unstable; Stability [22]: Unstable; Activity (NCTC-2544 [23]): Non-Toxic; Activity (A2058 [24]): Active; Activity (MCF7 [25]): Active; Activity (MCF7 [26]): Non-Toxic; Activity (NCTC-2544 [27]): Non-Toxic |
| COc1cccc2c1C(=O)c1c(O)c3c(c(O)c1C2=O)C[C@@](O)(C(=O)CO)C[C@@H]3O[C@H]1C[C@H](N)[C@H](O)[C@H](C)O1 [DOXORUBICIN] |  | 32.5 µM | 32.4 µM |  | 15.3 µM | 15.5 µM | 6.5 µM | 6.46 µM |  |  |  |  |
